HUVEC prolif 384 – inhibitors of HUVEC proliferation, primary screen, cell-based, 384-well; viability, % at 10 µM (by protocol); 1.1% of 86,000 active; AID 648, 2007; CellTiter-Glo luminescence, 72 h; stronger effect = lower value;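 active = viability at or below 30%; inactive = viability above 30%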;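 note: 100% = median luminescence of DMSO-only cell control wells on each plate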
H69AR growth 86K – proliferation blockers of H69AR lung cancer cells, primary screen, cell-based, human, 86K library; 6% of 85,000 active; H69AR lung tumor viability, ATP luminescence, 72 h; stronger effect = lower value; AID 598, 2007; viability, % at 10 µM;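 active = viability at or below 40%; inactive = viability above 40%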;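 note: multidrug resistant small cell line overexpressing MRP-1 efflux transporter; 100% = mean luminescence of untreated control wells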
MT1-MMP txn act – MT1-MMP promoter reporter activation – cell-based, luciferase luminescence, primary screen; HT1080 MT1-MMP promoter luciferase reporter, overnight; stronger effect = higher value; activation factor at 10 µM; 0.16% of 86,000 active; AID 750, 2007;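 active = activation factor of at least 2 for MT1-MMP transcription at 10 µM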
Jurkat viability – cytotoxicity toward Jurkat T cells, primary screen, cytotoxicity control, cell-based, Jurkat E6.1, 60K MLSMR library; AID 463, 2006; inhibition, % at 4 µM; Jurkat E6.1 viability, ATP luminescence, 48 h; 1.2% of 56,000 active;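 active = inhibition above the mean inhibition of all tested compounds plus 3 SD, cut at about 28% in these data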
Pyk2 oligo antag – antagonists of Pyk2 self-association, primary screen, Q293 cells, FERM NanoBiT luminescence, HTS; Protein-tyrosine kinase 2-beta (Homo sapiens), Q14289; stronger effect = lower value; z-score (the deposit names both 25 µM and 10 µM); 0.83% of 99,000 active; AID 1347419, 2020;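 active = Z-score of -3 or lower, scaled per plate to the spread of control and sample wells; inactive = z-score above -3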;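 note: negative z-score means lost luminescence so less FERM oligomerization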
Target sequence (Q14289 whole entry, looked up): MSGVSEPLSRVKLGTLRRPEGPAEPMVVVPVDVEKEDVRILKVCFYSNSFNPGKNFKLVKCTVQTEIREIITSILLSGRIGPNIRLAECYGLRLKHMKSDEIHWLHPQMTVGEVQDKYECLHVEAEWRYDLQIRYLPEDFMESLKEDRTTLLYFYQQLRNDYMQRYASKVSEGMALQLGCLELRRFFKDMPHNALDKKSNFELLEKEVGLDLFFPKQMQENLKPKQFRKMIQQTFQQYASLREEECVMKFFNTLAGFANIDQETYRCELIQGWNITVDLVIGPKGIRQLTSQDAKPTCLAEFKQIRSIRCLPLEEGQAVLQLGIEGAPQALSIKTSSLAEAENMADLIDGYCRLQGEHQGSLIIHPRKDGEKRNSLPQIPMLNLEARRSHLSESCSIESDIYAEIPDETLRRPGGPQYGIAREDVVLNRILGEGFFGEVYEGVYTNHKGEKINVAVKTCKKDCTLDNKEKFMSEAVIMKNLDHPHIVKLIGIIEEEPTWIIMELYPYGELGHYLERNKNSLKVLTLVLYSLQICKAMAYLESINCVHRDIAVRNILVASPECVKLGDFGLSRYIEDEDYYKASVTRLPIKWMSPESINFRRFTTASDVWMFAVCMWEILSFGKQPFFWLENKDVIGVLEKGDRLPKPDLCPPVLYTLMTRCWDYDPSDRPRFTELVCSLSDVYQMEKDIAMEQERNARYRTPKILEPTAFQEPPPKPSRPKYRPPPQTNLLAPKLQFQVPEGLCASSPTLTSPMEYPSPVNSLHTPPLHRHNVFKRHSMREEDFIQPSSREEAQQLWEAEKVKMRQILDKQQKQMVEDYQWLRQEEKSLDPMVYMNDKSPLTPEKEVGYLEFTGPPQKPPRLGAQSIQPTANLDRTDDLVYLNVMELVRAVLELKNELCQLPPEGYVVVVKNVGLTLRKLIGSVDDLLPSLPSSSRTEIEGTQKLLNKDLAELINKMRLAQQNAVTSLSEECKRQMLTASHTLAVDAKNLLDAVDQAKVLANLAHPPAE
Lung fibro prol – antiproliferative effect on LL 47 fibroblasts – human, LL 47 cells, CellTiter-Glo luminescence, primary screen. LL 47 human lung fibroblast viability, ATP luminescence; stronger effect = lower value. viability, % at 10 µM. 1.1% of 85,000 active. AID 719, 2007;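 active = viability at or below 50% in the single dose screen; inactive = viability above 50%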;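 note: compound exposure lasted 72 h before the ATP readout; 100% = median luminescence of untreated cell-only wells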
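test system = LL 47 human lung fibroblasts | amount = 1,150 fibroblasts seeded per well | medium = 15% FBS in IMEM | times = overnight cell rest, 72 h compound treatment at 37 °C | measured by = CellTiter-Glo luminescence measuring cellular ATP | read-out = viability percentage against median untreated-cell control | benchmarks = cell-only wells, no compound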
An asterisk follows results filed as active. Shown are actives, neighbours in structure and some others; about 5.9% of the full set was active somewhere.

How did O=C(COC(=O)Cc1ccc(S(=O)(=O)N2CCCCC2)s1)Nc1ccc2c(c1)OCO2 do in these assays?
HUVEC prolif 384: 92; H69AR growth 86K: 25*; MT1-MMP txn act: 1.2; Jurkat viability: 6; Pyk2 oligo antag: 0.24; Lung fibro prol: 103

Results for Nc1c(C(=O)OCC2CCCO2)c2nc3ccccc3nc2n1C1CCCC1 (centres undefined) ?
HUVEC prolif 384: 54; H69AR growth 86K: 15*; MT1-MMP txn act: 1.1; Jurkat viability: 6; Pyk2 oligo antag: -2.4; Lung fibro prol: 70

What do the screens show for `O=C(Nc1nc(-c2ccccc2)cs1)c1cccs1`?
HUVEC prolif 384: 77; H69AR growth 86K: 74; MT1-MMP txn act: 1.8; Jurkat viability: 7; Pyk2 oligo antag: -2.9; Lung fibro prol: 95

Results for COc1ccc(-c2cc(C(=O)Nc3c(C)nn(Cc4ccc(Cl)cc4)c3C)no2)cc1 ?
HUVEC prolif 384: 42; H69AR growth 86K: 16*; Pyk2 oligo antag: 1.1; Lung fibro prol: 54

Results for Cc1cccc(C(=O)Nc2sc3c(c2C#N)CCCCC3)c1 ?
HUVEC prolif 384: 71; H69AR growth 86K: 58; MT1-MMP txn act: 1.1; Pyk2 oligo antag: -0.4; Lung fibro prol: 99

What do the screens show for `O=C(c1ccccc1)c1nc[nH]c1C(=O)Nc1ccccc1`?
HUVEC prolif 384: 86; H69AR growth 86K: 24*; MT1-MMP txn act: 1; Jurkat viability: -2; Pyk2 oligo antag: -1.3; Lung fibro prol: 71

How did CCNC(=O)[C@H](C)/C=C/C(NC(=O)OCc1ccccc1)c1ccc(C(=O)OC)cc1 (some centres undefined) do in these assays?
MT1-MMP txn act: 1.1

How did COc1ccc(CN(C(=O)CSc2nnc(-c3ccccc3C)o2)c2ccc(F)cc2)cc1 do in these assays?
HUVEC prolif 384: 128; H69AR growth 86K: 0.4*; MT1-MMP txn act: 1.2; Pyk2 oligo antag: -0.77; Lung fibro prol: 102

Results for COc1ccc(-c2nnc(SCC(=O)Nc3sc4c(c3C#N)CCCC4)n2-c2ccccc2)cc1 ?
HUVEC prolif 384: 3.7*; H69AR growth 86K: 2.3*; MT1-MMP txn act: 1.2; Pyk2 oligo antag: 0.47; Lung fibro prol: 27*

How did c1cc2c(cc1C1CCCCC1)c1c3n2CCN=C3CCC1 do in these assays?
HUVEC prolif 384: 2.1*; H69AR growth 86K: 0.2*; MT1-MMP txn act: 1.4; Pyk2 oligo antag: -2.1; Lung fibro prol: 66

How did Cc1ccc(N(Cc2ccc(C(=O)NC3CCCCC3)cc2)S(C)(=O)=O)cc1C do in these assays?
HUVEC prolif 384: 62; H69AR growth 86K: 19*; MT1-MMP txn act: 1.3; Pyk2 oligo antag: -1.1; Lung fibro prol: 91

What do the screens show for `CCOC(=O)Nc1sc2c(c1C#N)CCCC2`?
HUVEC prolif 384: 106; H69AR growth 86K: 61; MT1-MMP txn act: 1.7; Pyk2 oligo antag: -0.59; Lung fibro prol: 95

Results for COc1nc(-c2ccncc2)nc2ccccc12 ?
HUVEC prolif 384: 82; H69AR growth 86K: 95; MT1-MMP txn act: 1.1; Pyk2 oligo antag: -0.13; Lung fibro prol: 98

What do the screens show for `CCC1CCc2c(sc(NC(=O)c3ccoc3C)c2C(N)=O)C1` (centres undefined)?
HUVEC prolif 384: 62; H69AR growth 86K: 35*; MT1-MMP txn act: 1.6; Jurkat viability: 8; Pyk2 oligo antag: 0.58; Lung fibro prol: 88

What do the screens show for `CC(C)(C)c1ccc(C(=O)N/C(N)=N/c2nc3ccccc3o2)cc1`?
HUVEC prolif 384: 80; H69AR growth 86K: 45; MT1-MMP txn act: 1.3; Pyk2 oligo antag: 0.06; Lung fibro prol: 104

How did COC(=O)C1=C(O)C(C(=O)OC)C(c2ccc(C)cc2)C(C#N)(C#N)C1c1ccc(C)cc1 (centres undefined) do in these assays?
HUVEC prolif 384: 80; H69AR growth 86K: 4.0*; MT1-MMP txn act: 1; Pyk2 oligo antag: -1.3; Lung fibro prol: 83

Results for O=C(NCc1ccccn1)C1CCN(S(=O)(=O)N2CCC3(CC2)OCCO3)CC1 ?
HUVEC prolif 384: 98; H69AR growth 86K: 94; MT1-MMP txn act: 1.4; Pyk2 oligo antag: 0.57; Lung fibro prol: 111

Results for CCOC(=O)c1ccc(N=CC2=C(O)CC(c3ccco3)CC2=O)cc1 (centres undefined) ?
HUVEC prolif 384: 92; H69AR growth 86K: 93; MT1-MMP txn act: 1

How did COC(=O)[C@@]1(Cc2ccccc2)C=C[C@@H](C)N1C do in these assays?
MT1-MMP txn act: 1

What do the screens show for `CSc1nnc(-c2ccccc2Cl)n1N`?
HUVEC prolif 384: 98; H69AR growth 86K: 91; MT1-MMP txn act: 1.5; Jurkat viability: 2; Pyk2 oligo antag: -0.15; Lung fibro prol: 100

Results for Oc1ccccc1Nc1nc(NCC2CCCO2)c2ccccc2n1 (centres undefined) ?
HUVEC prolif 384: 85; H69AR growth 86K: 46; MT1-MMP txn act: 0.9; Jurkat viability: 3; Pyk2 oligo antag: -2.5; Lung fibro prol: 95

How did C=C(C)COc1ccc(-c2[nH]ncc2Oc2ccccc2OCC)c(O)c1 do in these assays?
HUVEC prolif 384: 27*; MT1-MMP txn act: 1.2; Jurkat viability: -3; Pyk2 oligo antag: 1.1; Lung fibro prol: 56

What do the screens show for `CCOc1ccc(Br)cc1/C(C)=N\NC1=NCCN1`?
HUVEC prolif 384: 58; H69AR growth 86K: 18*; MT1-MMP txn act: 1.2; Pyk2 oligo antag: 0.93; Lung fibro prol: 52

What do the screens show for `Cc1nn(-c2ccccc2)c2[nH]c(=O)c(CNc3ccc(N4CCOCC4)cc3)cc12`?
HUVEC prolif 384: 76; H69AR growth 86K: 18*; MT1-MMP txn act: 1; Jurkat viability: -4; Pyk2 oligo antag: -1.1; Lung fibro prol: 94

How did COc1ccc(CCN2C(=O)C3C4C=CC(C3C2=O)C2C(=O)N(CCc3ccc(OC)c(OC)c3)C(=O)C42)cc1OC (centres undefined) do in these assays?
HUVEC prolif 384: 96; H69AR growth 86K: 40*; MT1-MMP txn act: 0.9; Pyk2 oligo antag: -0.04; Lung fibro prol: 103

What do the screens show for `COC(=O)c1ccc(Oc2cc(C)nc(SC)n2)cc1`?
HUVEC prolif 384: 57; H69AR growth 86K: 30*; MT1-MMP txn act: 0.6; Jurkat viability: 65*; Pyk2 oligo antag: 0.83; Lung fibro prol: 58

Results for Cc1ccccc1-n1c(Cn2c(=O)sc3ccccc32)nnc1SCC(=O)NCC1CCCO1 (centres undefined) ?
HUVEC prolif 384: 95; H69AR growth 86K: 95; MT1-MMP txn act: 1.2; Jurkat viability: 3; Lung fibro prol: 88

What do the screens show for `O=C(CSc1nnc(COc2cccc3cccnc23)o1)N1CCc2ccccc21`?
HUVEC prolif 384: 97; H69AR growth 86K: 51; MT1-MMP txn act: 0.8; Jurkat viability: 2; Pyk2 oligo antag: 0.89; Lung fibro prol: 94

What do the screens show for `CCOC(=O)c1c(NC(=O)Nc2ccc(Cl)cc2)sc(C)c1C`?
HUVEC prolif 384: 90; H69AR growth 86K: 97; MT1-MMP txn act: 1; Pyk2 oligo antag: -0.48; Lung fibro prol: 104

From PubChem BioAssay
